Source: PubChem BioAssay
Sampled rows, rich in hits. Any-hit rate of the full collection: about 3.4%.
MEKK3 PB1 HTS: modulators of MEKK3-MEK5 PB1 binding, primary screen, biochemical, wildtype MEKK3, multiplex bead flow cytometry, Alexa488-MEK5 | binding response (% of control), % at 10 µM | Mitogen-activated protein kinase kinase kinase 3 (Homo sapiens), Q99759 | bead-based flow cytometry, Alexa488-MEK5 binding to MEKK3; actives lie on both sides; 0 = blocked by unlabeled MEK5, 100 = vehicle | hit rate 1.4% among 290,000;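 active = binding response more than 3 SD above or below the average of its plate-row segment, actives on both sides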;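 also: Alexa488 bead fluorescence after subtracting the streptavidin-only scavenger bead signal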
Target sequence (Q99759 whole entry, looked up): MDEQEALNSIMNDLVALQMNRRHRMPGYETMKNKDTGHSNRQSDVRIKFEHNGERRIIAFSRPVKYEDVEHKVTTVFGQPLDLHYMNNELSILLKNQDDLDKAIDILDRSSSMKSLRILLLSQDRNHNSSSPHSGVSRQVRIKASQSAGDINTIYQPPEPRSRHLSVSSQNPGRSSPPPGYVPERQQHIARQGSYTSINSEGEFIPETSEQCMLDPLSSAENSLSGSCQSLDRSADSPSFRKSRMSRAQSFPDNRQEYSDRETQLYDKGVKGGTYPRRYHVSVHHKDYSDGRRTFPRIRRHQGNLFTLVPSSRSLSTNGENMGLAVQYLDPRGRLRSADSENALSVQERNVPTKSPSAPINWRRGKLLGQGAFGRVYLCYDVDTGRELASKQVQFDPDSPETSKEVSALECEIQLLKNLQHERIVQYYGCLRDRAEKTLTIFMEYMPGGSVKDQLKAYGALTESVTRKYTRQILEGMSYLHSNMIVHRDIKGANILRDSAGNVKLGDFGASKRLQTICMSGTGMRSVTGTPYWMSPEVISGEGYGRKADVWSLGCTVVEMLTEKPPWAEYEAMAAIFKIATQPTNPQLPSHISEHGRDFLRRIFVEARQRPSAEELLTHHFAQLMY
MEKK2wt PB1 HTS: modulators of MEK5 binding to wildtype MEKK2, primary screen, biochemical, multiplex bead flow cytometry, Alexa488-MEK5 | AID 1531, 2009 | hit rate 1.1% among 290,000 | Alexa488-MEK5 binding to MEKK2 WT; actives lie on both sides | binding response (% of control), % at 10 µM; in the data active = binding response below about 67% or above about 130%
IMP-1 inh: IMP-1 metallo-beta-lactamase inhibitors, primary screen, biochemical, epi-absorbance readout, Pseudomonas aeruginosa enzyme. metallo-beta-lactamase IMP-1 (Pseudomonas aeruginosa). purified IMP-1, nitrocefin hydrolysis, epi-absorbance fluorescence. inhibition, % at 5.6 µM. hit rate 0.45% among 290,000;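 active = inhibition above the mean plus 3 SD of all compounds in the same screening run, cut at about 4.5% in these data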;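 also: 0% = IMP-1 with DMSO and 100% = DMSO wells lacking enzyme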
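assay system = purified recombinant IMP-1 metallo-beta-lactamase enzyme | schedule = 15 min preincubation plus 25 min reaction at 25 °C | signal = Epi-absorbance fluorescence, 480 nm excitation, 530 nm emission | read-out basis = percent inhibition from optical density relative to buffer-blank wells | controls = IMP-1 with DMSO as 0%, enzyme-free DMSO as 100%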
MEKK2 mut-MEK5: MEK5 binding signal on mutant MEKK2 PB1, primary screen, biochemical, multiplex bead flow cytometry, Alexa488-MEK5; Alexa488-MEK5 binding to MEKK2 mutant; AID 1530, 2009; hit rate 0.35% among 290,000; percent response, % at 10 µM; in the data active = percent response above about 24%, passing the limit was not always enough
VIM-2 inh: VIM-2 metallo-beta-lactamase inhibitors, primary screen, biochemical, epi-absorbance readout, Pseudomonas aeruginosa enzyme. inhibition, % at 5.6 µM. hit rate 0.89% among 290,000. AID 1527, 2009. purified VIM-2, nitrocefin hydrolysis, epi-absorbance fluorescence;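 active = inhibition above the mean of all tested compounds plus 3 SD, cutoff set per screening run, cut at about 7.5% in these data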;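 also: red hydrolysis product quenches plate fluorescence so inhibitors raise well fluorescence; 0% = enzyme with DMSO and 100% = DMSO without enzyme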
* marks the source's active call; other numbers are inactive results; . = not tested or not shown; [ ] = another dose, or the depositor's remark.

SMILES	MEKK3 PB1 HTS	MEKK2wt PB1 HTS	IMP-1 inh	MEKK2 mut-MEK5	VIM-2 inh
CCN(CC)CCN(C(=O)/C=C/c1cccs1)c1nc2ccc(C)cc2s1	105.0	160.0*	-0.7	17.0	-0.5
CCN(CC)CCNC(=O)c1c(C)n(-c2ccccc2)c2cc(Br)c(OC)cc12	86.0	134.0	-1.8	8.0	8.0*
Cc1nn(C(C)C(=O)NCCCN2CCCCCC2)c(=O)c2cc3sccc3n12 (stereo not drawn)	108.0	144.0*	3.2	15.0	0.7
N#CC1=C(N)OC2=C(CC/C2=C\c2ccccc2)C1c1ccccc1 (stereo not drawn)	.	.	5.2*	.	-2.3
O=[N+]([O-])c1ccc(OCCCOc2cccc3cccnc23)cc1	104.0	102.0	-2.7	5.0	-1.4
COc1cccc(C(=O)NNC(=O)c2cccnc2)c1	100.0	96.0	-3.2	2.0	-1.6
Cc1ccc(-n2c(SCC(=O)N3CCCCC3)nc(O)c(Cc3ccccc3)c2=O)cc1	100.0	97.0	9.3*	3.0	-1.2
CCOC(=O)c1c(NC(=O)CN2C(=O)CN(C)C2=O)sc(C)c1C	102.0	96.0	10.6*	-2.0	3.0
Cc1ccc2c(CN3CCN(CCO)CC3)cc(=O)oc2c1C	98.0	103.0	-1.9	5.0	9.9*
COC(=O)NCC(c1ccco1)N1CCN(c2ccc(OC)cc2)CC1 (stereo not drawn)	100.0	109.0	-1.5	4.0	-0.4
CCn1c(C)c(C)c2cc(C(=O)NCCCN3CCCCC3C)ccc21 (stereo not drawn)	103.0	17.0*	-3.0	41.0*	-0.9
O=C(N=Nc1c(O)[nH]c2ccccc12)c1cccs1	95.0	102.0	-3.2	-1.0	-0.2
O=C(O)c1cccc(S(=O)(=O)NNc2ccccc2C(F)(F)F)c1	103.0	100.0	24.8*	-4.0	0.1
COC(=O)c1cc2sccc2n1Cc1nc(-c2cccc(Cl)c2)oc1C	112.0	111.0	-1.5	9.0	0.7
CC1CCN(c2nc3ccc(C(=O)NCCCN4CCCCC4)cc3s2)CC1	94.0	109.0	-7.0	5.0	10.1*
COc1ccc(S(=O)(=O)N/N=C\c2ccc([N+](=O)[O-])o2)c(OC)c1	96.0	100.0	-6.6	-2.0	-2.7
O=S(=O)(c1ccc(NC(=S)NCc2ccco2)cc1)N1CCCCC1	102.0	101.0	-3.0	3.0	-5.1
O=C(CSc1nc(C2CCCCC2)n(-c2ccccc2)n1)NCC(F)(F)F	145.0*	107.0	-4.3	0.0	-2.9
Cc1cccc(N2CCN(CC(=O)Nc3ccc(S(=O)(=O)N4CCOCC4)cc3)CC2)c1C	99.0	105.0	4.5*	1.0	1.9
Cc1nc(N2CCN(C)CC2)c2cc(-c3ccccc3)sc2n1	101.0	106.0	0.6	0.0	5.1
O=C(N=Nc1c(O)n(Cc2ccccc2)c2ccccc12)c1ccncc1	73.0	74.0	0.1	-14.0	11.0*
Oc1ccc2ccccc2c1C=Nc1cc(C(F)(F)F)ccc1N1CCCC1	95.0	6.0*	0.2	17.0	-0.4
CC(C)=C1C2CCC1C(C(=O)Nc1cc(C)cc(C)c1)C2C(=O)O (stereo not drawn)	81.0	82.0	-1.8	-18.0	9.4*
COc1cc(OC)c(OC)cc1/C=C1\Oc2cc(OCC(=O)N3Cc4ccccc4C[C@H]3C(=O)O)ccc2C1=O	98.0	100.0	3.4	-1.0	11.9*
CSc1nc2[nH]c3c(c2c2ncnn12)CCCC3	104.0	104.0	-1.7	8.0	11.3*
SMILES	MEKK3 PB1 HTS	MEKK2wt PB1 HTS	IMP-1 inh	MEKK2 mut-MEK5	VIM-2 inh
Cc1ccc(CCNC(=O)C2CCCN(S(=O)(=O)c3cnc[nH]3)C2)cc1 (stereo not drawn)	101.0	102.0	4.8*	2.0	0.2
COc1ccc(-c2ccc3nnc(SCC(N)=O)n3n2)cc1	104.0	99.0	-2.6	-2.0	-0.4
Cc1nnc2ccc(-c3cccc(NC(=O)c4ccc(Cl)nc4)c3)nn12	100.0	104.0	-3.6	0.0	5.0
O=C(c1cccs1)N1CCCC(c2nc3c(nnn3Cc3ccccc3Cl)c(=O)[nH]2)C1 (stereo not drawn)	102.0	102.0	-0.1	5.0	-0.1
C/C(=N\NC(=O)C1CC1)c1ccc(C)c(C)c1	97.0	102.0	0.4	-4.0	-1.9
CC(C)(C)Cc1nnc(NS(=O)(=O)Cc2ccccc2)s1	103.0	108.0	-3.7	12.0	9.0*
COc1cc(Br)cc(/C=N/N(CCO)C2=NS(=O)(=O)c3ccccc32)c1OC	115.0	108.0	-3.7	9.0	2.7
COc1ccc(-c2cc(-c3ccccc3)nc(N3CCCC3)n2)cc1OC	104.0	109.0	4.8*	6.0	-2.1
CCN(CC)CCNC(=O)c1nn(-c2ccc(C)cc2)c(=O)c2c1c1ccccc1n2C	108.0	121.0	-3.0	10.0	6.2
O=C(COC(=O)c1ccccc1Oc1ccccc1)NCc1ccco1	104.0	108.0	-2.8	6.0	-1.7
O=[N+]([O-])c1ccc(N2CCN(C(=S)c3cccc([N+](=O)[O-])c3)CC2)cc1	125.0	114.0	-3.6	25.0	-4.2
Cc1cccc(S(=O)(=O)Nc2ccc(-c3nc4ccc(C)cc4s3)cc2)c1	103.0	105.0	-1.9	-2.0	-1.5
COc1ccc(NC(=O)c2ccco2)cc1NC(=O)c1ccc(Br)o1	96.0	101.0	-1.9	1.0	-1.8
CC(C)(C)NC(=O)c1cccc2c1C(=O)c1ccccc1-2	104.0	93.0	-3.4	0.0	4.9
Cc1cccc(C)c1NC(=O)Nc1ccc2c(c1)OCO2	102.0	99.0	-1.6	-39.0	-3.4
Cc1nn(CC(=O)O)c(C)c1NC(=O)c1cccs1	102.0	102.0	-1.2	1.0	-2.5
Cc1ccc(/C=C/C(=O)OCC(=O)Nc2cccc(S(=O)(=O)N(C)C)c2)o1	104.0	10.0*	-3.0	11.0	-1.1
COc1ccc(-c2nn(C)c(=O)c3ccccc23)cc1CNS(C)(=O)=O	97.0	100.0	-0.9	0.0	8.5*
Fc1ccc(NC(=S)N2CCc3ccccc3C2)c(F)c1	99.0	99.0	-2.8	0.0	-2.2
CCN1CCN(c2cc(=O)n(Cc3ccc(F)cc3)c(=O)[nH]2)CC1	87.0	97.0	0.7	-5.0	2.3
COCCN1C=C(C(=O)OC)C(c2cc(Br)c(OC)c(OC)c2)C(C(=O)OC)=C1	100.0	101.0	-4.1	-1.0	0.7
COc1ccccc1NC(=O)C1CC(=O)OC1c1ccccc1 (stereo not drawn)	103.0	102.0	-1.6	7.0	-3.7
